Measured values from ChEMBL document CHEMBL1143002, “Discovery and structure-activity relationships of piperidinone- and piperidine-constrained phenethylamines as novel, potent, and selective dipeptidyl peptidase IV inhibitors” (J Med Chem, 2007).

Columns and labels:
[1] = Plasma clearance in rat at 5 mg/kg, iv; type: ADME, organism-based; design: dose 5 mg/kg, route intravenous
How it was run: (§1)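 Rats (n = 6) dosed at 5 mg/kg by iv and po routes. Plasma clearance and steady-state volume of distribution were taken from iv dosing. Cmax (maximal concentration) and terminal half-life were taken from oral dosing. AUC and oral bioavailability (F) are also reported.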

[2] = Volume of distribution at steady state in rat at 5 mg/kg, iv; type: ADME, organism-based; design: dose 5 mg/kg, route intravenous; conditions: in vivo, read-out: Vss; how it was run: as §1
[3] = Oral bioavailability in rat at 5 mg/kg, po; type: ADME, organism-based; conditions: in vivo; how it was run: as §1
[4] = Half life in rat at 5 mg/kg, po; type: ADME, organism-based; design: dose 5 mg/kg, route oral; conditions: in vivo; how it was run: as §1
Dipeptidyl peptidase 9 = Dipeptidyl peptidase 9 (Homo sapiens, UniProt Q86TI2); experiment: Inhibition of DPP9
Chain of Dipeptidyl peptidase 9 (Q86TI2 whole entry): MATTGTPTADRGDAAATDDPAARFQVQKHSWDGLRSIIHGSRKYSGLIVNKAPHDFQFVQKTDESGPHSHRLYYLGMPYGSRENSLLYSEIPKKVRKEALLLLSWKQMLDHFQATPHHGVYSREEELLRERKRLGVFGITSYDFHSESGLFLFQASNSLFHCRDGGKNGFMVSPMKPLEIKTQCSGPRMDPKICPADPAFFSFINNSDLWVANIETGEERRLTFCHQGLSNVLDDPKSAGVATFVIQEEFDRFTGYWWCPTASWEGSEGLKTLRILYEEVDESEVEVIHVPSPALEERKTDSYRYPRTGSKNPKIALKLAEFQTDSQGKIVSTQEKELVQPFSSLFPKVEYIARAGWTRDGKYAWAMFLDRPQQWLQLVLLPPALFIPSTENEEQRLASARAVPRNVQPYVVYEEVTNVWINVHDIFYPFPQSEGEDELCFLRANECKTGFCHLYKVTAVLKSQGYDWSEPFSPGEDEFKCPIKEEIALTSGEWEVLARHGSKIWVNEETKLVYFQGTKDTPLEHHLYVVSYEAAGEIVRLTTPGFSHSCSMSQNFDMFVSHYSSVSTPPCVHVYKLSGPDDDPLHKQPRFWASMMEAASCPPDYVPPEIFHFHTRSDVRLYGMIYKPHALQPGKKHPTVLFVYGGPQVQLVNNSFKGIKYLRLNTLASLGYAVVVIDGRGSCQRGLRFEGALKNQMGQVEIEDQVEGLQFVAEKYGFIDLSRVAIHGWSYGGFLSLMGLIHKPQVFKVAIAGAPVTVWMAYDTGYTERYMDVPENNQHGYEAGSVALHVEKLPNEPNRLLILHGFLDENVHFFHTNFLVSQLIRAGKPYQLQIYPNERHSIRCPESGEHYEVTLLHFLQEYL

[5] = Cmax in rat at 5 mg/kg, po; type: ADME, organism-based; design: dose 5 mg/kg, route oral; conditions: in vivo; how it was run: as §1
Dipeptidyl peptidase 8 = Dipeptidyl peptidase 8 (Homo sapiens, UniProt Q6V1X1); experiment: Inhibition of DPP8
Chain of Dipeptidyl peptidase 8 (Q6V1X1 whole entry): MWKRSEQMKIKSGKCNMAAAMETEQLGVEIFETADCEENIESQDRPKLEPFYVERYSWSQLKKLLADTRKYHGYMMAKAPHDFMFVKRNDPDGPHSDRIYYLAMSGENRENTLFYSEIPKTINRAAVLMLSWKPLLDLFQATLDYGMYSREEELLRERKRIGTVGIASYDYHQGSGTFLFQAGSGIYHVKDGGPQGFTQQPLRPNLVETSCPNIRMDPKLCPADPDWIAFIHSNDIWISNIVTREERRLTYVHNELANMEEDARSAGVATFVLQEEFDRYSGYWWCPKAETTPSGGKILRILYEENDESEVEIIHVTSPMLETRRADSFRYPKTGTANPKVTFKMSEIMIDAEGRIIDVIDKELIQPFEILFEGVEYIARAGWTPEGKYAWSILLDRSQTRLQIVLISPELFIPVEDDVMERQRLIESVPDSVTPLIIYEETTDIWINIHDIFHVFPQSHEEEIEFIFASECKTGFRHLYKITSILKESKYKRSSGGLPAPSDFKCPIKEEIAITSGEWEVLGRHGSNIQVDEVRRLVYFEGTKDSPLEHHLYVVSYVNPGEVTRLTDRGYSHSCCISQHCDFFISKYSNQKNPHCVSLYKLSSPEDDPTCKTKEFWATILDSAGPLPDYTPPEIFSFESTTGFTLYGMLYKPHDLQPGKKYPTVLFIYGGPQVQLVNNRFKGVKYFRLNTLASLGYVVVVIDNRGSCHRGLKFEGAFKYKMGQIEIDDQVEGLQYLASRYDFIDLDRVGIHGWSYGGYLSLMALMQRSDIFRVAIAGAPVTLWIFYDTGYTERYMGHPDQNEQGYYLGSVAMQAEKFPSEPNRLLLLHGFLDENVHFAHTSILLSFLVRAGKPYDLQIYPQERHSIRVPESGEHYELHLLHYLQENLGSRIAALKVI

Rattus norvegicus = experiment: AUC in rat at 5 mg/kg, po; type: ADME, organism-based, Plasma; design: dose 5 mg/kg, route oral; conditions: in vivo; how it was run: as §1

Compound | clearance [1] | Vd [2] | bioavailability [3] | half-life [4] | Ki (Dipeptidyl peptidase 9) | Cmax [5] | Ki (Dipeptidyl peptidase 8) | AUC (Rattus norvegicus)
CS(=O)(=O)c1cccc(-c2cc(N3C[C@H](N)[C@@H](c4cc(F)c(F)cc4F)CC3=O)ncn2)c1 | 3.17 mL/min/kg | 1.28 L/kg | 90.3% | 7.8 h | > 30 µM | 2000 ng/mL | > 30 µM | 24400 ng·h/mL
N[C@H]1CN(c2cc(N3CC[C@@H](O)C3)ncn2)C(=O)C[C@@H]1c1cc(F)c(F)cc1F |  |  |  |  |  |  | > 30 µM | 
Cl.N[C@H]1CN(CCc2ccc3c(c2)OCO3)C(=O)C[C@@H]1c1cc(F)c(F)cc1F | 36.3 mL/min/kg | 1.04 L/kg | 9% | 0.42 h |  | 192 ng/mL |  | 223 ng·h/mL
CS(=O)(=O)c1cccc(CCN2C[C@H](N)[C@@H](c3cc(F)c(F)cc3F)CC2=O)c1 | 30.2 mL/min/kg | 1.24 L/kg | 27.6% | 1.8 h |  | 710 ng/mL |  | 771 ng·h/mL
